Reference: ChEMBL document CHEMBL3860043, “Non-Acidic Free Fatty Acid Receptor 4 Agonists with Antidiabetic Activity” (J Med Chem, 2016)
≈ marks a conversion by molar mass, not a printed value. Blank lines part the entries; values can stand above or below the compound they belong to. Calls of active or inactive are those of the source. The calls are words filed in the database; no cut-off is given here.

Assays:
[1] = biological target: T1, Free fatty acid receptor 1 (Homo sapiens, UniProt O14842); test: Antagonist activity against human FFA1 expressed in human Flp-In T-REx293 cells assessed as as reduction in TUG424-induced response by Fura2-AM dye based calcium mobilization assay; assay type: functional, cell-based
T1 sequence (O14842 whole entry): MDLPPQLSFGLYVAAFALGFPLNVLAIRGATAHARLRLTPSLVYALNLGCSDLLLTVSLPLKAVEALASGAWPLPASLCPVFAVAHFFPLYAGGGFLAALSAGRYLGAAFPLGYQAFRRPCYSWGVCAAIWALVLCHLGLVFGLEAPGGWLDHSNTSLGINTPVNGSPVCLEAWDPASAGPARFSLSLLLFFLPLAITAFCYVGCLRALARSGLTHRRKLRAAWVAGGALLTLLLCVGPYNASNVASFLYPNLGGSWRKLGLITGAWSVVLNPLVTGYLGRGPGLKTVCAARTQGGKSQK
How it was run: (§1)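 Flp-In T-REx 293 cells with inducible human FFA1, seeded at 50000 cells/well and induced with 100 ng/ml doxycycline after 3-4 h adherence. Next day loaded with Fura2-AM for 45 min, washed, then preincubated 15 min in HBSS with test ligand before 300 nM agonist challenge. Fura2 340:380 ratio change read at 510 nm emission. Inhibition expressed as % reduction of the agonist response.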

[2] = biological target: T1, Free fatty acid receptor 1; test: Antagonist activity against human FFA1 expressed in human Flp-In T-REx293 cells assessed as as reduction in 300 nM TUG424-induced response by Fura2-AM dye based calcium mobilization assay relative to untreated control; assay type: functional, cell-based; how it was run: as §1
[3] = biological target: T2, Free fatty acid receptor 4 (Homo sapiens, UniProt Q5NUL3); test: Agonist activity at C-terminal YFP-tagged human FFA4 expressed in HEK293 cells in presence of coelentrazine h by BRET based beta-arrestin-2 interaction assay; assay type: cell-based
T2 sequence (Q5NUL3 whole entry): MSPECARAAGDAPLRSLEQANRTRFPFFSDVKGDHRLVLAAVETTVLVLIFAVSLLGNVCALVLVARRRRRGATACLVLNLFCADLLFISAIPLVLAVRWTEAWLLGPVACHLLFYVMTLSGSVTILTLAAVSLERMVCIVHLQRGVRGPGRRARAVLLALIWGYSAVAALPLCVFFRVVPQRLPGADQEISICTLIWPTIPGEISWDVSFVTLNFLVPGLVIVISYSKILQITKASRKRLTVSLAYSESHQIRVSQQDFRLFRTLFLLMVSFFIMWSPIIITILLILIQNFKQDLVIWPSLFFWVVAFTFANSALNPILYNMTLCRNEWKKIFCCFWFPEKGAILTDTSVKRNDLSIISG
How it was run: (§2)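 HEK293 cells co-transfected with C-terminal eYFP-fused human FFA4 and β-arrestin-2–Renilla luciferase; plated 24 h post-transfection, used 24 h later. After an HBSS wash, coelenterazine h (2.5 µM) for 15 min, with ligands present for the final 5 min, 37 °C. BRET taken as the 535/475 nm emission ratio. Efficacy relative to 100 µM reference agonist. Three-parameter sigmoidal fits; mean ± S.E. of 2-4 independent experiments.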

[4] = biological target: T3, Free fatty acid receptor 4 (Homo sapiens) (UniProt Q5NUL3); test: Agonist activity at C-terminal YFP-tagged human FFA4 expressed in HEK293 cells in presence of coelentrazine h by BRET based beta-arrestin-2 interaction assay relative to 100 uM […]; assay type: cell-based; how it was run: as §2
T3 sequence (whole entry): T2 sequence (Q5NUL3 whole entry)

[5] = biological target: T2, Free fatty acid receptor 4; test: Agonist activity at human FFA4 expressed in human Flp-In T-REx293 cells by Fura2-AM dye based calcium mobilization assay; assay type: functional, cell-based
How it was run: (§3)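 Flp-In T-REx 293 cells with doxycycline-inducible human FFA4 seeded at 50000 cells/well and induced overnight with 100 ng/ml doxycycline. Loaded with Fura2-AM for 45 min, washed three times in HBSS, equilibrated 15 min, then ligand added. Emission at 510 nm with 340/380 nm excitation; response is the change in 340:380 ratio. Efficacy relative to 100 µM reference agonist; 2-4 independent experiments, sigmoidal fits.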

[6] = biological target: T3, Free fatty acid receptor 4 (Homo sapiens); test: Agonist activity at human FFA4 expressed in human Flp-In T-REx293 cells by Fura2-AM dye based calcium mobilization assay relative to 100 uM […]; assay type: functional, cell-based; how it was run: as §3
[7] = biological target: T1, Free fatty acid receptor 1; test: Antagonist activity against human FFA1 expressed in human Flp-In T-REx293 cells assessed as as reduction in TUG770-induced response by Fura2-AM dye based calcium mobilization assay; assay type: functional, cell-based
How it was run: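 Antagonism measured in FFA1 Ca2+ mobilization with 20 nM TUG-770 as the stimulating agonist. Test ligand preincubated 15 min in HBSS before agonist addition. Read-out is the change in Fura2 340:380 ratio at 510 nm emission.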

[8] = Solubility in PBS buffer; assay type: physicochemical
[9] = Solubility in FaSSIF solution; assay type: physicochemical
[10] = biological target: T4, Free fatty acid receptor 4 (Mus musculus, UniProt Q7TMA4); test: Agonist activity mouse FFA4 by Gq-dependent calcium mobilization assay; assay type: functional
T4 sequence (Q7TMA4 whole entry): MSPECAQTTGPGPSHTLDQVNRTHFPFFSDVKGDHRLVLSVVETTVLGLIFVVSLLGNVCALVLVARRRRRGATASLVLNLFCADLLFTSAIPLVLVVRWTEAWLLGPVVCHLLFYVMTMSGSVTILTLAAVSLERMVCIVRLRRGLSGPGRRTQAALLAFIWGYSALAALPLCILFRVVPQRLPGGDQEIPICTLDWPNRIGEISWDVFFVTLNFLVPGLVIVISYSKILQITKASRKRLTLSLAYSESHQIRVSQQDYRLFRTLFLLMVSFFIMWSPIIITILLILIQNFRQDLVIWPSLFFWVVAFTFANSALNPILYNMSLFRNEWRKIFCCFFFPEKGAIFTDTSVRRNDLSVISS

Homo sapiens [11] = organism: Homo sapiens; test: Selectivity for human FFA4 over human FFA1
Homo sapiens [12] = organism: Homo sapiens; test: Selectivity for human FFA4 over FFA2 (unknown origin)
Homo sapiens [13] = organism: Homo sapiens; test: Selectivity for human FFA4 over FFA3 (unknown origin)
[14] = Lipophilicity, log D of the compound at pH 7.4; assay type: physicochemical; conditions: buffer
[15] = biological target: T4, Free fatty acid receptor 4; test: Agonist activity mouse FFA4 by BRET based beta-arrestin-2 interaction assay
How it was run: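 Mouse FFA4 fused C-terminally to eYFP, co-transfected into HEK293 cells with β-arrestin-2–Renilla luciferase. After an HBSS wash, coelenterazine h (2.5 µM) for 15 min, with ligand added for the last 5 min, 37 °C. BRET read as the 535/475 nm luminescence ratio. Three-parameter sigmoidal curve fitting; 2-4 independent experiments.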

Mus musculus [16] = test: Reduction in plasma glucose level in mouse at 10 mg/kg, po dosed 15 mins before oral glucose challenge by OGTT method; assay type: functional, organism-based
How it was run: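 Mice fasted 5 h and given compound orally at 10 mg/kg, 15 min before an oral glucose load of 3 g/kg. Tail-tip blood sampled under local anesthetic 30 min before and immediately before the load, and at 30, 60, 90, 120 and 180 min after it. Glucose measured in duplicate by glucose oxidase colorimetric assay; n=6 mice per group.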

Mus musculus [17] = test: Reduction in plasma glucose level in wild type DIO mouse at 10 mg/kg, po dosed daily over 3 week period administered 15 mins before oral glucose challenge on first day by OGTT method; assay type: functional, organism-based
How it was run: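 Male wild-type and FFA4(-/-) littermates (C57Bl6 background) fed 63% high-fat diet from 6 weeks of age for 5 months. On day 0, fasted 5 h, dosed 10 mg/kg po, then given glucose 3 g/kg po 15 min later. Tail blood sampled from -30 to 180 min; glucose measured in duplicate by colorimetric glucose oxidase assay. n=9 per group; two-way ANOVA with Bonferroni post hoc test.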

Mus musculus [18] = test: Increase in plasma insulin level in wild type DIO mouse at 10 mg/kg, po dosed daily over 3 week period administered 15 mins before oral glucose challenge on first day measured 30 mins after glucose challenge by ELISA; assay type: functional, organism-based
Mus musculus [19] = test: Reduction in fasting plasma insulin level in wild type DIO mouse at 10 mg/kg, po dosed daily over 3 week period administered 15 mins before oral glucose challenge on first day measured after 21 days by ELISA; assay type: functional, organism-based
How it was run: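 DIO wild-type and FFA4(-/-) littermates (63% fat diet for 5 months) dosed 10 mg/kg po once daily for 21 days. Fasting blood collected into EDTA and spun at 3,000 g for 5 min at 4 °C; plasma stored at -80 °C. Insulin measured in duplicate by murine insulin ELISA, absorbance at 450 nm.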

Mus musculus [20] = test: Reduction in glucose level in wild type DIO mouse at 10 mg/kg, po dosed daily over 3 week period administered 15 mins before oral glucose challenge on first day measured after 21 days by OGTT method; assay type: functional, organism-based
[21] = Effect on food intake level in FFA4 (-/-) DIO mouse at 10 mg/kg, po dosed daily over 3 week period administered 15 mins before oral glucose challenge on first day measured after 21 days; assay type: ADME, organism-based; conditions: in vivo, 504 h
[22] = Effect on water intake level in FFA4 (-/-) DIO mouse at 10 mg/kg, po dosed daily over 3 week period administered 15 mins before oral glucose challenge on first day measured after 21 days; assay type: ADME, organism-based; conditions: in vivo, 504 h
[23] = Effect on food intake level in wild type DIO mouse at 10 mg/kg, po dosed daily over 3 week period administered 15 mins before oral glucose challenge on first day measured after 21 days; assay type: ADME, organism-based; conditions: in vivo, 504 h
[24] = Effect on water intake level in wild type DIO mouse at 10 mg/kg, po dosed daily over 3 week period administered 15 mins before oral glucose challenge on first day measured after 21 days; assay type: ADME, organism-based; conditions: in vivo, 504 h
Mus musculus [25] = test: Toxicity in wild type DIO mouse assessed as reduction in body weight at 10 mg/kg, po dosed daily over 3 week period administered 15 mins before oral glucose challenge on first day measured after 21 days; assay type: organism-based; design: scale not given: the % may be the effect or the level left; conditions: in vivo, 504 h
Mus musculus [26] = test: Toxicity in FFA4 (-/-) DIO mouse assessed as reduction in body weight at 10 mg/kg, po dosed daily over 3 week period administered 15 mins before oral glucose challenge on first day measured after 21 days; assay type: organism-based; conditions: in vivo, 504 h
Mus musculus [27] = test: Toxicity in FFA4 (-/-) DIO mouse assessed as weight gain in at 10 mg/kg, po dosed daily over 3 week period administered 15 mins before oral glucose challenge on first day measured after 21 days; assay type: organism-based; conditions: in vivo, 504 h

Compound: CN(c1ccc(Oc2ccccc2)cc1)S(=O)(=O)c1ccc(F)cc1
IC50 [1]: 10700 nM | Imax [2]: 57%

Compound: O=S1(=O)c2ccccc2CN1c1cccc(Oc2ccccc2)c1
EC50 ([3]; read-out: pEC50 (converted)): 245 nM | Emax [4]: 95% | EC50 [5]: 209 nM | Emax [6]: 105% | IC50 [1]: 174 nM | Imax [2]: 39%

Compound: Cc1ccccc1Oc1cc(F)cc(N2Cc3ccccc3S2(=O)=O)c1
EC50 ([3]; read-out: pEC50 (converted)): 2690 nM | Emax [4]: 42% | IC50 [1]: 44700 nM | Imax [2]: 71%

Compound: N#Cc1ccccc1Oc1cc(F)cc(N2Cc3ccccc3S2(=O)=O)c1
EC50 ([3]; read-out: pEC50 (converted)): 16200 nM | Emax [4]: 76% | IC50 [1]: > 100000 nM

Compound: O=S1(=O)c2ccccc2CN1c1cc(F)cc(OCc2ccccc2)c1
EC50 ([3]; read-out: pEC50 (converted)): > 100000 nM | IC50 [1]: 2450 nM | Imax [2]: 36%

Compound: Cc1cccc(Oc2cc(F)cc(N3Cc4ccccc4S3(=O)=O)c2)c1
EC50 ([3]; read-out: pEC50 (converted)): 2630 nM | Emax [4]: 87% | EC50 [5]: 4470 nM | Emax [6]: 14% | IC50 [1]: 25100 nM | Imax [2]: 51%

Compound: O=S(=O)(Nc1ccc(Oc2ccccc2)cc1)c1ccc(F)cc1
EC50 ([3]; read-out: pEC50 (converted)): 3550 nM | Emax [4]: 52% | IC50 [1]: 12900 nM | Imax [2]: 95%

Compound: N#Cc1cccc(Oc2cc(F)cc(N3Cc4ccccc4S3(=O)=O)c2)c1
EC50 ([3]; read-out: pEC50 (converted)): 5750 nM | Emax [4]: 83% | IC50 [1]: 3390 nM | Imax [2]: 52%

The next lines start with results.

EC50 ([3]; read-out: EC50): 40 nM | EC50 ([3]; read-out: pEC50 (converted)): 138 nM | Emax [4]: 113% | EC50 [5]: 38.9 nM | Emax [6]: 78% | IC50 [7]: > 100000 nM | solubility [8]: 0.1 µM (≈ 0.0373 µg/mL) | solubility [9]: 0.9 µM (≈ 0.336 µg/mL) | EC50 [10]: 72.4 nM
Compound: O=S1(=O)c2ccccc2CN1c1cc(Cl)cc(Oc2ccccn2)c1

EC50 ([3]; read-out: EC50): 128 nM | EC50 ([3]; read-out: pEC50 (converted)): 123 nM | Emax [4]: 98% | EC50 [5]: 234 nM | Emax [6]: 130% | IC50 [1]: > 100000 nM | Selectivity ratio (Homo sapiens [11]): > 300 | Selectivity ratio (Homo sapiens [12]): > 300 | Selectivity ratio (Homo sapiens [13]): > 300 | logD [14]: 3.17 | solubility [8]: 1.3 µM (≈ 0.463 µg/mL) | solubility [9]: 14 µM (≈ 4.99 µg/mL) | EC50 [10]: 148 nM | EC50 [15]: 479 nM
Compound: O=S1(=O)c2ccccc2CN1c1cc(F)cc(Oc2ccccn2)c1
Activity (Mus musculus [16]): Active | Activity (Mus musculus [17]): Active | Activity (Mus musculus [18]): Active | Activity (Mus musculus [19]): Active | Activity (Mus musculus [20]): Active | Activity [21]: Non-Toxic | Activity [22]: Non-Toxic | Activity [23]: Non-Toxic | Activity [24]: Non-Toxic | Activity (Mus musculus [25]): 7 to 9% | Activity (Mus musculus [26]): Non-Toxic | Activity (Mus musculus [27]): Non-Toxic

EC50 ([3]; read-out: pEC50 (converted)): 5250 nM | Emax [4]: 57% | IC50 [1]: 20000 nM | Imax [2]: 44%
Compound: N#CCc1cccc(Oc2cc(F)cc(N3Cc4ccccc4S3(=O)=O)c2)c1
